Test results from ChEMBL document CHEMBL1138247 (J Med Chem, 2007).

Key:
[1] = Partition coefficient, log P of the compound; type: physicochemical; details: octanol/water
Method in brief: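 logP extrapolated from reverse-phase HPLC retention time converted to capacity factor k, against a standard calibration curve built from compounds of known logP.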

Integrin alpha-4/beta-1 = Integrin alpha-4/beta-1 (Homo sapiens, UniProt P05556+P13612); assay: Inhibition of integrin alpha4beta1 receptor-mediated human Molt-4 cell adhesion to CS1 peptide; type: cell-based
Sequence of Integrin alpha-4/beta-1 (P05556 whole entry): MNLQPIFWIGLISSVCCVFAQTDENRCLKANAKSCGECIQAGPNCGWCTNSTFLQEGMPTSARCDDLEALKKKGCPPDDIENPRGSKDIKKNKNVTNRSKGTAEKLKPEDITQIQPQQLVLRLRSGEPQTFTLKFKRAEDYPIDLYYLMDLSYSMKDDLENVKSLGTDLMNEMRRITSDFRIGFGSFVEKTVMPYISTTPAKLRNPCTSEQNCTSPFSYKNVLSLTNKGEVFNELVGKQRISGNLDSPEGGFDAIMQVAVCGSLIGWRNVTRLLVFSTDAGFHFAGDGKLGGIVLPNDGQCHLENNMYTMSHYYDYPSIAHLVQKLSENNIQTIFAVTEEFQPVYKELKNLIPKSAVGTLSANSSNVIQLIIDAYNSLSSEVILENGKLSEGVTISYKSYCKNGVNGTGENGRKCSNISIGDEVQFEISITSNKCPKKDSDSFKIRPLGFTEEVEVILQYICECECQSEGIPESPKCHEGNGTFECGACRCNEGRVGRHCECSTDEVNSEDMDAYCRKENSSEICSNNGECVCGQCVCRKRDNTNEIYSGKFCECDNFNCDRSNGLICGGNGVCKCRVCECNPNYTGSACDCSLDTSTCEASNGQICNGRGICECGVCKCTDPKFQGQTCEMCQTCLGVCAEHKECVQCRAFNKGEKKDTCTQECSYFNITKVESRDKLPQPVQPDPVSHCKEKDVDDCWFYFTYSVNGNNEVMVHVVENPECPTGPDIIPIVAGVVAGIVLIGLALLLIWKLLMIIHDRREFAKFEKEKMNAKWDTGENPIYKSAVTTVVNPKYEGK
Sequence of Integrin alpha-4/beta-1 (P13612 whole entry): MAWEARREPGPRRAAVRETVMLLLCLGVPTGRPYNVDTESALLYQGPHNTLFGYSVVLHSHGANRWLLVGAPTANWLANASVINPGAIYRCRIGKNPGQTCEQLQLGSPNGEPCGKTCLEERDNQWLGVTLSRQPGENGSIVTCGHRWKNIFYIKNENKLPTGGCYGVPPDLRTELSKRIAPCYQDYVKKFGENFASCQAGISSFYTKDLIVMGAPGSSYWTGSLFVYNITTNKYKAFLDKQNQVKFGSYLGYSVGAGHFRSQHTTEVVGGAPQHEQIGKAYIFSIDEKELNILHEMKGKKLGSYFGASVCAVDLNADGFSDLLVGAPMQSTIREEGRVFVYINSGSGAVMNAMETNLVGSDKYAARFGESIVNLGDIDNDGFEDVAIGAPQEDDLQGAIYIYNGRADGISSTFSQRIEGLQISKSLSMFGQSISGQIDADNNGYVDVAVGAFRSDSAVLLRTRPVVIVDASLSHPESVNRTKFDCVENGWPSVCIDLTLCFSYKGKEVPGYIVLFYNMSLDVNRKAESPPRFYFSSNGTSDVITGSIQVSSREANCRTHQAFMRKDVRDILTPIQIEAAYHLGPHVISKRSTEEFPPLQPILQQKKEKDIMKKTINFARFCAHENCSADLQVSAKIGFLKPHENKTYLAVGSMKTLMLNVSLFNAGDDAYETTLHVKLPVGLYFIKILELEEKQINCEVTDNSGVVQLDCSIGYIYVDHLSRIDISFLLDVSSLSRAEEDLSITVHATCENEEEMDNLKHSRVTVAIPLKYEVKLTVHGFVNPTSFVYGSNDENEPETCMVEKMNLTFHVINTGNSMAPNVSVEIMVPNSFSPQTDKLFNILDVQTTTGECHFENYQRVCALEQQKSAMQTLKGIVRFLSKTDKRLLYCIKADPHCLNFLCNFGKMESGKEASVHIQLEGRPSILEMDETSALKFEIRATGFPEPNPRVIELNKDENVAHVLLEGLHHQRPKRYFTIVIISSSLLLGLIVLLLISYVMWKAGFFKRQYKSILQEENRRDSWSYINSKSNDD

SMILES: NC(=O)C1(NC(=O)[C@@H](CCCC(=O)O)NC(=O)[C@@H](CCCCNC(=O)/C=C/c2cccnc2)NC(=O)CCc2ccc(Nc3nc4ccccc4[nH]3)cc2)CCCCC1
- logP [1]: 2.8
- IC50 (Integrin alpha-4/beta-1): 344 nM

SMILES: NC(=O)C1(NC(=O)[C@@H](CCCC(=O)O)NC(=O)[C@@H](CCCCNC(=O)/C=C/c2cccnc2)NC(=O)Cc2ccc(Nc3nc4cc(Br)ccc4[nH]3)cc2)CCCCC1
- logP [1]: 1.96
- IC50 (Integrin alpha-4/beta-1): 340 nM

SMILES: Cc1cccc2[nH]c(Nc3ccc(CC(=O)N[C@H](CCCCNC(=O)/C=C/c4cccnc4)C(=O)N[C@H](CCCC(=O)O)C(=O)NC4(C(N)=O)CCCCC4)cc3)nc12
- logP [1]: 2.58
- IC50 (Integrin alpha-4/beta-1): 27.5 nM

SMILES: Cc1cccc2[nH]c(Nc3ccc(C(=O)N[C@H](CCCCNC(=O)/C=C/c4cccnc4)C(=O)N[C@H](CCCC(=O)O)C(=O)NC4(C(N)=O)CCCCC4)cc3)nc12
- logP [1]: 1.86
- IC50 (Integrin alpha-4/beta-1): 655 nM

SMILES: NC(=O)C1(NC(=O)[C@@H](CCCC(=O)O)NC(=O)[C@@H](CCCCNC(=O)/C=C/c2cccnc2)NC(=O)Cc2ccc(Nc3nc4ccccc4[nH]3)cc2)CCCCC1
- logP [1]: 2.23
- IC50 (Integrin alpha-4/beta-1): 0.305 nM

SMILES: NC(=O)C1(NC(=O)[C@@H](CCCC(=O)O)NC(=O)[C@@H](CCCCNC(=O)/C=C/c2cccnc2)NC(=O)c2cccc(Nc3nc4ccccc4[nH]3)c2)CCCCC1
- logP [1]: 2.12
- IC50 (Integrin alpha-4/beta-1): 186 nM

SMILES: NC(=O)C1(NC(=O)[C@@H](CCCC(=O)O)NC(=O)[C@@H](CCCCNC(=O)/C=C/c2cccnc2)NC(=O)c2ccc(Nc3nc4ccccc4[nH]3)cc2)CCCCC1
- logP [1]: 1.83
- IC50 (Integrin alpha-4/beta-1): 420 nM

SMILES: CC(C(=O)N[C@H](CCCCNC(=O)/C=C/c1cccnc1)C(=O)N[C@H](CCCC(=O)O)C(=O)NC1(C(N)=O)CCCCC1)c1ccc(Nc2nc3ccccc3[nH]2)cc1 (stereo partly specified)
- logP [1]: 2.63
- IC50 (Integrin alpha-4/beta-1): 444 nM
